The nature of data set [1]: Stability of each chemical component in rat plasma. The class given is in vitro ADME. In short, it runs like this:
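Blank rat plasma was spiked at 10, 100 and 500 ng/mL and held at room temperature for 24 h, at 4 °C for 14 d, or frozen at −20 °C for 15 d. Six samples per level were assayed by HPLC-MS/MS against 1,8-dihydroxyanthraquinone internal standard. Calibration ran 5–1 000 ng/mL, with analyte/IS ratio fitted by 1/x-weighted least squares.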

Data set [2] is classed as in vivo, SD rats. As to conditions: male, SD, rat, plasma, po, 1.5 mL/200 g.
The nature of data set [3]: Pharmacokinetics of five components in control. The class given is in vivo, SD rats. As to conditions: for AUC / AUC(0-t) / Cmax / MRT last / half-life / Tmax: male, SD, rat, plasma, po, 1.5 mL/200 g, n = 6; for AUC: AUC(0−i); for MRT last: MRT0−t. In short, it runs like this:
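Male SD rats (8-week-old, 200–220 g), four groups (n = 6). Acute liver injury induced by intraperitoneal 50% CCl4 in olive oil at 3 mL/kg; controls received olive oil; fasted with water. After 12 h, single intragastric decoction at 1.5 mL/200 g. Tail-vein blood taken at 0–12 h into heparin. HPLC-MS/MS with internal standard; compartment-model fit for AUC, Cmax, Tmax, T1/2 and MRT.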

Where [4] appears, read: 10 ng/mL, room temperature for 24 h.
Setting [5] is: 100 ng/mL, room temperature for 24 h.
Where [6] appears, read: 100 ng/mL, −20 °C free for 15 d.
[7] abbreviates: 500 ng/mL, room temperature for 24 h.
[8] abbreviates: 500 ng/mL, −20 °C free for 15 d.
[9] abbreviates: RhRR of control group, single oral 1.5 mL/200 g RhRR decoction.
Setting [10] is: RhRR-EuS of control group, single oral 1.5 mL/200 g RhRR-EuS decoction.
The mark [11] stands for this setting: T1/2, RhRR-EuS of control group, single oral 1.5 mL/200 g RhRR-EuS decoction.

Like-named read-outs stand apart in the source and are kept apart here.

Regarding `O=C1c2cccc(O)c2C(=O)c2c(O)cc(CO)cc21` [Ae, Aloe emodin], the “Stability S” value in data set [1] (setting [4]) is listed as 99.60%; in data set [1] (10 ng/mL, −4 °C for 14 d), 107%; in data set [1] (10 ng/mL, −20 °C free for 15 d) it was 88.6%; in data set [1] (setting [5]), 88.50%; in data set [1] (100 ng/mL, −4 °C for 14 d) it was 112%; in data set [1] (setting [6]), 84.3%. Besides, the “Stability S” value came out at 98.50% in data set [1] (setting [7]); 98.30% in data set [1] (500 ng/mL, −4 °C for 14 d); 85.6% in data set [1] (setting [8]). Further, the Tmax in data set [2] worked out at 2 h; in data set [3] (setting [9]), 120 min; in data set [3] (setting [10]) it was 30 min. For the same compound, the exposure (AUC) was determined as 738 ng·h/mL in data set [3] (setting [9]) and 489 ng·h/mL in data set [3] (setting [10]). For the same compound, the area under the curve AUC(0-t) in data set [3] (setting [9]) was determined as 474 ng·h/mL; in data set [3] (setting [10]), 443 ng·h/mL. In addition, the maximum concentration (Cmax) in data set [3] (setting [9]) is 101 ng/mL; in data set [3] (setting [10]), 124 ng/mL. In addition, the results for the MRT last in data set [3] (setting [9]) and in data set [3] (setting [10]) were 11.9 h and 5.78 h, respectively. The compound also gave a half-life in data set [3] (setting [11]) of 182 min.

On to `Cc1cc(O)c2c(c1)C(=O)c1cccc(O)c1C2=O` [Ch, Chrysophanol], for which the “Stability S” value in data set [1] (setting [4]) worked out at 114%; in data set [1] (10 ng/mL, −4 °C for 14 d), 99.70%; in data set [1] (10 ng/mL, −20 °C free for 15 d), 105.40%; in data set [1] (setting [5]) it was 105%; in data set [1] (100 ng/mL, −4 °C for 14 d), 103%; in data set [1] (setting [6]) it was 102.30%. Further, the “Stability S” value in data set [1] (setting [7]) stood at 90.40%; in data set [1] (500 ng/mL, −4 °C for 14 d) it was 96.30%; in data set [1] (setting [8]), 99.50%. Besides, the Tmax in data set [2] came out at 0.5 h; in data set [3] (setting [9]), 60 min. In addition, the exposure (AUC) in data set [3] (setting [9]) is 712 ng·h/mL; in data set [3] (setting [10]), 763 ng·h/mL. Besides, the exposure AUC(0-t) was determined as 662 ng·h/mL in data set [3] (setting [9]) and 739 ng·h/mL in data set [3] (setting [10]). The maximum concentration (Cmax) is 164 ng/mL in data set [3] (setting [9]) and 170 ng/mL in data set [3] (setting [10]). Moreover, the values for the MRT last in data set [3] (setting [9]) and in data set [3] (setting [10]) were 5.33 h and 5.64 h, respectively. Further, the half-life in data set [3] (T1/2, RhRR of control group, single oral 1.5 mL/200 g RhRR decoction) was 218 min; in data set [3] (setting [11]), 78.6 min.

In the case of `Cc1cc(O)c2c(c1)C(=O)c1cc(O)cc(O)c1C2=O` [Em, Emodin], the “Stability S” value in data set [1] (setting [4]) is recorded as 104.60%; in data set [1] (10 ng/mL, −4 °C for 14 d) it was 105%; in data set [1] (10 ng/mL, −20 °C free for 15 d) it was 98.50%; in data set [1] (setting [5]), 110.40%; in data set [1] (100 ng/mL, −4 °C for 14 d), 108%; in data set [1] (setting [6]), 108.40%. In addition, the “Stability S” value in data set [1] (setting [7]) turned out to be 99.60%; in data set [1] (500 ng/mL, −4 °C for 14 d), 89.90%; in data set [1] (setting [8]), 106%. Moreover, the figures for the AUC in data set [3] (setting [9]) and in data set [3] (setting [10]) were 94.1 ng·h/mL and 154 ng·h/mL, respectively. In addition, the AUC(0-t) in data set [3] (setting [9]) was found to be 67.7 ng·h/mL; in data set [3] (setting [10]), 68.3 ng·h/mL. Further, the highest concentration (Cmax) in data set [3] (setting [9]) was found to be 11.2 ng/mL; in data set [3] (setting [10]) it was 16.4 ng/mL. In addition, the figures for the mean residence time MRT last in data set [3] (setting [9]) and in data set [3] (setting [10]) were 9.3 h and 18.3 h, respectively. Moreover, in data set [3] (setting [11]), the half-life is 685 min. Besides, the Tmax in data set [3] (setting [9]) is 30 min.

With `COc1cc(O)c2c(c1)C(=O)c1cc(C)cc(O)c1C2=O` [Ph, Physcion], the “Stability S” value in data set [1] (setting [4]) is 103%; in data set [1] (10 ng/mL, −4 °C for 14 d) it was 99.50%; in data set [1] (10 ng/mL, −20 °C free for 15 d), 105%; in data set [1] (setting [5]), 105%; in data set [1] (100 ng/mL, −4 °C for 14 d) it was 102%; in data set [1] (setting [6]), 100.6%. In addition, the “Stability S” value is 90.50% in data set [1] (setting [7]); 96.70% in data set [1] (500 ng/mL, −4 °C for 14 d); 95.3% in data set [1] (setting [8]). Further, the results for the Tmax in data set [2] and in data set [3] (setting [10]) were 0.25 h and 15 min, respectively. For the same compound, the exposure (AUC) came out at 414 ng·h/mL in data set [3] (setting [9]) and 243 ng·h/mL in data set [3] (setting [10]). The exposure AUC(0-t) in data set [3] (setting [9]) and in data set [3] (setting [10]) was 136 ng·h/mL in each case. For the same compound, the maximum concentration (Cmax) in data set [3] (setting [9]) stood at 54.4 ng/mL; in data set [3] (setting [10]) it was 58.6 ng/mL. In addition, the MRT last in data set [3] (setting [9]) was 37.3 h; in data set [3] (setting [10]), 14.7 h. In addition, the half-life in data set [3] (setting [11]) was 654 min.

As to `O=C(O)c1cc(O)c2c(c1)C(=O)c1cccc(O)c1C2=O` [Rh, Rhein], the “Stability S” value in data set [1] (setting [4]) is given as 106.20%; in data set [1] (10 ng/mL, −4 °C for 14 d), 95.90%; in data set [1] (10 ng/mL, −20 °C free for 15 d), 109.40%; in data set [1] (setting [5]), 112.30%; in data set [1] (100 ng/mL, −4 °C for 14 d), 94.60%; in data set [1] (setting [6]), 95.30%. Also, the “Stability S” value in data set [1] (setting [7]) is reported as 89.40%; in data set [1] (500 ng/mL, −4 °C for 14 d), 85.40%; in data set [1] (setting [8]) it was 100.40%. For the same compound, the Tmax in data set [2] stood at 8 h. The “Bioavailability among the five components” value in data set [3] (all groups (control and model rats, oral RhRR or RhRR-EuS decoction)) was “highest”. For the same compound, the area under the curve (AUC) came out at 1670 ng·h/mL in data set [3] (setting [9]) and 1720 ng·h/mL in data set [3] (setting [10]). Moreover, the AUC(0-t) in data set [3] (setting [9]) stood at 1440 ng·h/mL; in data set [3] (setting [10]), 1600 ng·h/mL. Moreover, the maximum concentration (Cmax) in data set [3] (setting [9]) stood at 434 ng/mL; in data set [3] (setting [10]), 455 ng/mL. In addition, the results for the mean residence time (MRT last) in data set [3] (setting [9]) and in data set [3] (setting [10]) were 6.31 h and 5.44 h, respectively. The half-life in data set [3] (setting [11]) was 110 min.

What is called Tmax is the time at which the peak concentration occurs. By AUC is commonly meant concentration integrated over time. Lower therefore signals low exposure. As usually defined, the AUC(0-t) is the area under the concentration-time curve up to a stated or last time point. Higher therefore signals more exposure. In general, Cmax refers to the highest concentration seen after dosing. A word on the MRT last: it is a mean duration of stay, worked out from the concentration-time curve. A word on the half-life: it is the time in which the quantity being followed falls by half. Lower therefore signals rapid decline.
